In ChEMBL document CHEMBL1143742, “An antifungal agent inhibits an aminoacyl-tRNA synthetase by trapping tRNA in the editing site” (Science, 2007):
≈ marks a conversion by molar mass, not a printed value. Calls of active or inactive are those of the source. The calls are words filed in the database; no cut-off is given here.

Columns and labels:
[1] = system: Saccharomyces cerevisiae; test: Antimicrobial activity against Saccharomyces cerevisiae in synthetic defined media without leucine; assay type: functional
[2] = system: Saccharomyces cerevisiae; test: Antimicrobial activity against AN2690-resistant Saccharomyces cerevisiae ANA323 with CDC60 G405V mutation; assay type: functional
[3] = system: Epidermophyton floccosum; test: Antifungal activity against Epidermophyton floccosum ATCC 525066; assay type: functional
[4] = system: Saccharomyces cerevisiae; test: Antimicrobial activity against AN2690-resistant Saccharomyces cerevisiae ANA360 with CDC60 T319I mutation; assay type: functional
[5] = Antifungal activity against Rhizopus microsporus ATCC 66276; assay type: functional
[6] = system: Trichophyton benhamiae; test: Antifungal activity against Trichophyton mentagrophytes ATCC 28185; assay type: functional, Arthroderma benhamiae
[7] = system: Penicillium chrysogenum; test: Antifungal activity against Penicillium chrysogenum ATCC 10108; assay type: functional
[8] = system: Saccharomyces cerevisiae; test: Antimicrobial activity against AN2690-resistant Saccharomyces cerevisiae ANA358 with CDC60 S416L mutation; assay type: functional
[9] = target: T1, Leucine--tRNA ligase, cytoplasmic (Saccharomyces cerevisiae S288c, UniProt P26637); test: Binding affinity to Saccharomyces cerevisiae cytoplasmic leucyl-tRNA synthetase in presence of AMP
T1 sequence (P26637 whole entry): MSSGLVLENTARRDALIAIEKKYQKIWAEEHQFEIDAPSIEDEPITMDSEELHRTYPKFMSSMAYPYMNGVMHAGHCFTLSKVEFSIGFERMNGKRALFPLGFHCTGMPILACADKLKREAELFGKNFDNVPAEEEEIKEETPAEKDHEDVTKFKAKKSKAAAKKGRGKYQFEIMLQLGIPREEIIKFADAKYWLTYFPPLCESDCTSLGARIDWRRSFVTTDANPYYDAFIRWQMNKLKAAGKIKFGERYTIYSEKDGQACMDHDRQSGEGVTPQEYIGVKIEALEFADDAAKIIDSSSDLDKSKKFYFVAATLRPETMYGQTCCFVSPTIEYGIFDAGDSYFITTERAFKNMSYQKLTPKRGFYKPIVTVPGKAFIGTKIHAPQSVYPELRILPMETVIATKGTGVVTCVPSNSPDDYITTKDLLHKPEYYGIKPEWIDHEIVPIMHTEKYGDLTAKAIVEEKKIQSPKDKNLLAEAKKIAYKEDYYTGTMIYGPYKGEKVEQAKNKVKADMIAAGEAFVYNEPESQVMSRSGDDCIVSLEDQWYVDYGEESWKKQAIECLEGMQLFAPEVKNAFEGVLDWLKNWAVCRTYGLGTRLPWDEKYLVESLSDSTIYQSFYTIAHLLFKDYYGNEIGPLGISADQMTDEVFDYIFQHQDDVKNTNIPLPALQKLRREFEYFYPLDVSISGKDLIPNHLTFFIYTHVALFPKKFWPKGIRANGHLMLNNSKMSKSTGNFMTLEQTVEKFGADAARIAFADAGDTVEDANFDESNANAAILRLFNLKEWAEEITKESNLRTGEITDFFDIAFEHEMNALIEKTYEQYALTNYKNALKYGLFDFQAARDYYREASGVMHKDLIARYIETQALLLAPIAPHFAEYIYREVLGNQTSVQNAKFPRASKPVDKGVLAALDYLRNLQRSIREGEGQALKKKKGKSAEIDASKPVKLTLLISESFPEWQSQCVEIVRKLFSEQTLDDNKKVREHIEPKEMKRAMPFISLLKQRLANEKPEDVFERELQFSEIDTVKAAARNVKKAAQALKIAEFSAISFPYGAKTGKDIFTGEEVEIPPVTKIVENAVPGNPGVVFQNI
Method in brief: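 Equilibrium dialysis across a 5 kDa membrane in 50 mM HEPES-KOH pH 8.0, 30 mM MgCl2, 30 mM KCl. Both sides counted in triplicate by scintillation, bound = side B minus side A. Kd from Scatchard plot.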

[10] = system: Saccharomyces cerevisiae; test: Antimicrobial activity against AN2690-resistant Saccharomyces cerevisiae ANA322 with CDC60 C326F mutation; assay type: functional
[11] = target: T1, Leucine--tRNA ligase, cytoplasmic; test: Inhibition of Saccharomyces cerevisiae cytoplasmic leucyl-tRNA synthetase after 20 mins
Method in brief: (§1)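 His6-tagged yeast Cdc60p (LeuRS) expressed in E. coli Rosetta 2(DE3), used at 2 nM. Buffer 50 mM HEPES-KOH pH 8.0, 30 mM MgCl2, 30 mM KCl, 20 µM [14C]leucine, 0.2 mg/mL brewer's yeast tRNA, 0.02% BSA, 1 mM DTT, 30 °C. TCA-precipitated Leu-tRNA counted. Ki from Lineweaver-Burk y-intercepts replotted against inhibitor.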

[12] = system: Malassezia furfur; test: Antifungal activity against Malassezia furfur ATCC 44344; assay type: functional
[13] = system: Candida tropicalis; test: Antifungal activity against Candida tropicalis ATCC 13803; assay type: functional
[14] = system: Malassezia pachydermatis; test: Antifungal activity against Malassezia pachydermatis ATCC 96746; assay type: functional
[15] = system: Microsporum audouinii; test: Antifungal activity against Microsporum audouinii ATCC 42558; assay type: functional
[16] = system: Fusarium solani; test: Antifungal activity against Fusarium solani ATCC 36031; assay type: functional
[17] = system: Saccharomyces cerevisiae; test: Antimicrobial activity against AN2690-resistant Saccharomyces cerevisiae ANA327 with CDC60 T314M mutation; assay type: functional
[18] = system: Saccharomyces cerevisiae; test: Antimicrobial activity against AN2690-resistant Saccharomyces cerevisiae ANA324 with CDC60 C326R mutation; assay type: functional
[19] = system: Cladosporium cladosporioides; test: Antifungal activity against Cladosporium cladosporioides ATCC 16022; assay type: functional
[20] = target: T1, Leucine--tRNA ligase, cytoplasmic; test: Inhibition of Saccharomyces cerevisiae cytoplasmic leucyl-tRNA synthetase assessed as tRNA amino-acylation
Method in brief: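 Recombinant N-terminal His6-tagged yeast Cdc60p (2 nM) in 50 mM HEPES-KOH pH 8.0, 30 mM MgCl2, 30 mM KCl, 0.02% BSA, 1 mM DTT, 20 µM [14C]leucine, 0.2 mg/mL brewer's yeast tRNA at 30°C. Enzyme preincubated 20 min with compound, tRNA and leucine; started with 4 mM ATP. Timed aliquots TCA-precipitated on nitrocellulose filters and counted by scintillation; triplicates.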

[21] = system: Saccharomyces cerevisiae; test: Antimicrobial activity against AN2690-resistant Saccharomyces cerevisiae ANA320 with CDC60 N415D mutation; assay type: functional
[22] = system: Trichophyton rubrum; test: Antifungal activity against Trichophyton rubrum ATCC 18759; assay type: functional
[23] = system: Nakaseomyces glabratus; test: Antifungal activity against Candida glabrata ATCC 90030; assay type: functional
[24] = system: Pichia kudriavzevii; test: Antifungal activity against Candida krusei ATCC 44507; assay type: functional
[25] = system: Alternaria alternata; test: Antifungal activity against Alternaria alternata ATCC 6663; assay type: functional
[26] = system: Saccharomyces cerevisiae; test: Antimicrobial activity against AN2690-resistant Saccharomyces cerevisiae ANA321 with CDC60 R316I mutation; assay type: functional
[27] = system: Saccharomyces cerevisiae; test: Antimicrobial activity against Saccharomyces cerevisiae ATCC 201388; assay type: functional
[28] = system: Candida albicans; test: Antifungal activity against Candida albicans ATCC 90028; assay type: functional
[29] = system: Saccharomyces cerevisiae; test: Antimicrobial activity against AN2690-resistant Saccharomyces cerevisiae ANA326 with CDC60 L315V mutation; assay type: functional
[30] = target: T1, Leucine--tRNA ligase, cytoplasmic; test: Inhibition of Saccharomyces cerevisiae cytoplasmic leucyl-tRNA synthetase after 2 mins; method in brief: as §1
[31] = system: Nannizzia gypsea; test: Antifungal activity against Microsporum gypseum ATCC 24103; assay type: functional
[32] = system: Aspergillus fumigatus; test: Antifungal activity against Aspergillus fumigatus ATCC 13073; assay type: functional
[33] = system: Saccharomyces cerevisiae; test: Inhibition of protein synthesis in Saccharomyces cerevisiae S288C after 15 mins; assay type: functional, organism-based
Method in brief: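 Mid-log S. cerevisiae S288C in SDM lacking leucine, given 0.25 µCi [14C]leucine plus compound over a range of concentrations. 15 min at 30 °C, then cold 10% TCA for 15 min at 4 °C. Precipitate filtered, washed with 5% TCA and scintillation-counted. Percent incorporation relative to untreated cells. Run twice and averaged.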

[34] = system: Cryptococcus neoformans; test: Antifungal activity against Cryptococcus neoformans F285; assay type: functional

SMILES: C/C=C/C/C=C/CCC(=O)[C@H]1O[C@H]1C(N)=O [CERULENIN]
- MIC [1]: 0.5 µg/mL (≈ 2.24 µM)

SMILES: OB1OCc2cc(F)ccc21 [TAVABOROLE]
- MIC [1]: 0.06 µg/mL (≈ 0.395 µM)
- MIC [2]: 16 µg/mL (≈ 105 µM)
- MIC [3]: 1 µg/mL (≈ 6.58 µM)
- MIC [4]: 32 µg/mL (≈ 211 µM)
- MIC [5]: 2 µg/mL (≈ 13.2 µM)
- MIC [6]: 2 µg/mL (≈ 13.2 µM)
- MIC [7]: 2 µg/mL (≈ 13.2 µM)
- MIC [8]: 32 µg/mL (≈ 211 µM)
- Kd [9]: 20.8 µM
- MIC [10]: 16 µg/mL (≈ 105 µM)
- Ki [11]: 1.85 µM
- MIC [12]: 1 µg/mL (≈ 6.58 µM)
- MIC [13]: 0.25 µg/mL (≈ 1.65 µM)
- MIC [14]: 1 µg/mL (≈ 6.58 µM)
- MIC [15]: 2 µg/mL (≈ 13.2 µM)
- MIC [16]: 2 µg/mL (≈ 13.2 µM)
- MIC [17]: 32 µg/mL (≈ 211 µM)
- MIC [18]: 16 µg/mL (≈ 105 µM)
- MIC [19]: 0.5 µg/mL (≈ 3.29 µM)
- IC50 [20]: 2.1 µM
- MIC [21]: 4 µg/mL (≈ 26.3 µM)
- MIC [22]: 2 µg/mL (≈ 13.2 µM)
- MIC [23]: ≤ 0.125 µg/mL
- MIC [24]: 1 µg/mL (≈ 6.58 µM)
- MIC [25]: 0.5 µg/mL (≈ 3.29 µM)
- MIC [26]: 16 µg/mL (≈ 105 µM)
- MIC [27]: 0.125 µg/mL (≈ 0.823 µM)
- MIC [28]: 0.5 µg/mL (≈ 3.29 µM)
- MIC [29]: 16 µg/mL (≈ 105 µM)
- Ki [30]: 31.4 µM
- MIC [31]: 2 µg/mL (≈ 13.2 µM)
- MIC [32]: 0.25 µg/mL (≈ 1.65 µM)
- Activity [33]: Active
- MIC [34]: 0.25 µg/mL (≈ 1.65 µM)

SMILES: OC1OCc2cc(F)ccc21 (stereo not drawn)
- IC50 [20]: > 100 µM

SMILES: C[C@@H]1C[C@@H]([C@H](O)CC2CC(=O)NC(=O)C2)C(=O)[C@@H](C)C1 [CYCLOHEXIMIDE]
- MIC [1]: 0.5 µg/mL (≈ 1.78 µM)

SMILES: O=C1OCc2cc(F)ccc21
- IC50 [20]: > 100 µM

SMILES: Cc1cc(F)ccc1B(O)O
- IC50 [20]: > 100 µM

SMILES: C[C@@H]1[C@H](O)[C@@H](C)/C=C/C=C/C=C/C=C/C=C/C=C/C=C/[C@H](O[C@@H]2O[C@H](C)[C@@H](O)[C@H](N)[C@@H]2O)C[C@@H]2O[C@](O)(C[C@@H](O)C[C@@H](O)[C@H](O)CC[C@@H](O)C[C@@H](O)CC(=O)O[C@H]1C)C[C@H](O)[C@H]2C(=O)O [AMPHOTERICIN B]
- MIC [1]: 1 µg/mL (≈ 1.08 µM)

SMILES: OB1OCCc2cc(F)ccc21
- IC50 [20]: 96 µM

SMILES: COCc1cc(F)ccc1B(O)O
- IC50 [20]: > 100 µM

SMILES: OB(O)c1ccc(F)cc1
- IC50 [20]: > 100 µM
